In brackets after ≈: the same amount, converted by molar mass.
Experiments:
[1] = tested on: P. aeruginosa ATCC 27,853; experiment: MIC, broth microdilution; type: cell-based, Pseudomonas aeruginosa; conditions: MHB II, 10^6 CFU/ml, 37 °C, 24 h, triplicate
How it was run: (§1)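 Broth microdilution per CLSI. Strains were freshly plated on LB agar from glycerol stocks; the colistin-resistant lpxD mutant was plated on LB with 10 µg/ml colistin. Inoculum was 10^6 CFU/ml in Mueller Hinton broth II with two-fold dilutions of test compound from 100 to 0.10 µg/ml, incubated at 37 °C for 24 h. MIC was the lowest concentration with no growth.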

[2] = tested on: P. aeruginosa ATCC 27,853; experiment: Minimum bactericidal concentration; type: cell-based, Pseudomonas aeruginosa; conditions: lowest concentration reducing at least 99.9 % of growth, plated on LB, 37 °C, 24 h, triplicate
[3] = tested on: K. pneumoniae CG258; experiment: Time-kill assay; type: cell-based, Klebsiella pneumoniae; conditions: peptide at 2× MIC
How it was run: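 Broth without compound was the growth control. Samples taken at 0, 3, 6 and 24 h were diluted and plated on MH II agar for CFU counts. Each curve was run at least in duplicate.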

[4] = tested on: A. baumannii Ab-1; experiment: Minimum bactericidal concentration; type: cell-based, Acinetobacter baumannii; conditions: lowest concentration reducing at least 99.9 % of growth, plated on LB, 37 °C, 24 h, triplicate
[5] = tested on: E. coli ATCC 25,922; experiment: Minimum bactericidal concentration; type: cell-based, Escherichia coli; conditions: lowest concentration reducing at least 99.9 % of growth, plated on LB, 37 °C, 24 h, triplicate
[6] = tested on: E. coli ATCC 25,922; experiment: Inhibition of biofilm formation; type: cell-based, Escherichia coli; conditions: ¼ MIC
How it was run: (§2)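 Medium was discarded, wells washed with PBS, and biofilm stained with 1 % crystal violet for 15 min at room temperature. After two PBS washes, stain was eluted in 70 % ethanol and read at 595 nm. SBF = (OD595 − OD595 […])/OD600: weak ≤0.5, moderate 0.5–1, strong >1. Triplicate; Kruskal-Wallis with Dunn's test.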

[7] = tested on: A. baumannii ATCC 19,606; experiment: Inhibition of biofilm formation; type: cell-based, Acinetobacter baumannii; conditions: ¼ MIC
How it was run: as §2

[8] = tested on: K. pneumoniae CG258; experiment: MIC, broth microdilution; type: cell-based, Klebsiella pneumoniae; conditions: MHB II, 10^6 CFU/ml, 37 °C, 24 h, triplicate
How it was run: as §1

[9] = tested on: 11 bacterial strains; experiment: MBC, summary over all strains; type: cell-based; conditions: highest value over all strains, converted to molar
How it was run: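 The no-peptide growth well, serially diluted and plated, served as reference. Percent growth was calculated from CFU counts; MBC was the lowest concentration giving ≥99.9 % reduction (CLSI). Triplicate.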

[10] = tested on: K. pneumoniae ATCC 43,816; experiment: Inhibition of biofilm formation; type: cell-based, Klebsiella pneumoniae; conditions: ¼ MIC
How it was run: as §2

[11] = tested on: E. coli ESBL 1057.1; experiment: Minimum bactericidal concentration; type: cell-based, Escherichia coli; conditions: lowest concentration reducing at least 99.9 % of growth, plated on LB, 37 °C, 24 h, triplicate
[12] = tested on: E. coli ESBL 1057.1; experiment: MIC, broth microdilution; type: cell-based, Escherichia coli; conditions: MHB II, 10^6 CFU/ml, 37 °C, 24 h, triplicate
How it was run: as §1

[13] = tested on: S. aureus MRSA USA 300; experiment: MIC, broth microdilution; type: cell-based, Staphylococcus aureus; conditions: MHB II, 10^6 CFU/ml, 37 °C, 24 h, triplicate
How it was run: as §1

[14] = tested on: K. pneumoniae ATCC 43,816; experiment: Minimum bactericidal concentration; type: cell-based, Klebsiella pneumoniae; conditions: lowest concentration reducing at least 99.9 % of growth, plated on LB, 37 °C, 24 h, triplicate
[15] = tested on: A. baumannii IB010; experiment: MIC, broth microdilution; type: cell-based, Acinetobacter baumannii; conditions: MHB II, 10^6 CFU/ml, 37 °C, 24 h, triplicate
How it was run: as §1

[16] = tested on: S. aureus ATCC 29,213; experiment: Minimum bactericidal concentration; type: cell-based, Staphylococcus aureus; conditions: lowest concentration reducing at least 99.9 % of growth, plated on LB, 37 °C, 24 h, triplicate
[17] = tested on: P. aeruginosa (ST175–1); experiment: Minimum bactericidal concentration; type: cell-based, Pseudomonas aeruginosa; conditions: lowest concentration reducing at least 99.9 % of growth, plated on LB, 37 °C, 24 h, triplicate
[18] = Stability in human serum; type: in vitro ADME; conditions: 25 % (v/v)
How it was run: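 Test compound was added to RPMI with human serum pre-equilibrated at 37 °C, giving 333.33 µM final compound and 25 % (v/v) final serum. Mixtures were stirred at 37 °C for 10, 30, 45 or 60 min. Proteins were precipitated with 96 % ethanol, cooled at 4 °C for 15 min and spun at 14,000 g. Supernatants were run on C18 RP-HPLC (TFA/CH3CN gradient, 220 nm); degradation was taken from loss of native peak area. Duplicate.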

[19] = tested on: K. pneumoniae ATCC 43,816; experiment: MIC, broth microdilution; type: cell-based, Klebsiella pneumoniae; conditions: MHB II, 10^6 CFU/ml, 37 °C, 24 h, triplicate
How it was run: as §1

[20] = tested on: 11 bacterial strains (S. aureus, P. aeruginosa, A. baumannii, K. pneumoniae, E. coli); experiment: Antimicrobial activity screening, summary over groups of strains; type: cell-based; conditions: 50 µg/ml screen; all strains, Gram-negative and Gram-positive
[21] = tested on: A. baumannii ATCC 19,606; experiment: Minimum bactericidal concentration; type: cell-based, Acinetobacter baumannii; conditions: lowest concentration reducing at least 99.9 % of growth, plated on LB, 37 °C, 24 h, triplicate
[22] = tested on: K. pneumoniae CG258; experiment: Minimum bactericidal concentration; type: cell-based, Klebsiella pneumoniae; conditions: lowest concentration reducing at least 99.9 % of growth, plated on LB, 37 °C, 24 h, triplicate
[23] = tested on: A. baumannii Ab-1; experiment: MIC, broth microdilution; type: cell-based, Acinetobacter baumannii; conditions: MHB II, 10^6 CFU/ml, 37 °C, 24 h, triplicate
How it was run: as §1

[24] = tested on: S. aureus ATCC 29,213; experiment: MIC, broth microdilution; type: cell-based, Staphylococcus aureus; conditions: MHB II, 10^6 CFU/ml, 37 °C, 24 h, triplicate
How it was run: as §1

[25] = tested on: P. aeruginosa ST175–1; experiment: Inhibition of biofilm formation; type: cell-based, Pseudomonas aeruginosa; conditions: ¼ MIC
How it was run: as §2

[26] = tested on: E. coli ATCC 25,922; experiment: MIC, broth microdilution; type: cell-based, Escherichia coli; conditions: MHB II, 10^6 CFU/ml, 37 °C, 24 h, triplicate
How it was run: as §1

[27] = tested on: P. aeruginosa (ST175–1); experiment: MIC, broth microdilution; type: cell-based, Pseudomonas aeruginosa; conditions: MHB II, 10^6 CFU/ml, 37 °C, 24 h, triplicate
How it was run: as §1

[28] = tested on: S. aureus MRSA USA 300; experiment: Minimum bactericidal concentration; type: cell-based, Staphylococcus aureus; conditions: lowest concentration reducing at least 99.9 % of growth, plated on LB, 37 °C, 24 h, triplicate
[29] = tested on: A. baumannii Ab-1; experiment: Inhibition of biofilm formation; type: cell-based, Acinetobacter baumannii; conditions: ¼ MIC
How it was run: as §2

[30] = tested on: Galleria mellonella larvae; experiment: In vivo toxicity in Galleria mellonella larvae; conditions: G. mellonella larvae, 50 µg/larvae (10 μl of 5 mg/ml), 30 °C, N=10 per group
How it was run: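 Sixth-instar Galleria mellonella larvae (200–300 mg) were held in sawdust at 4 °C until use. Groups of ten were injected with 10 μl of test compound, colistin or 0.9 % NaCl saline control into the second rear proleg, then kept at 30 °C.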

[31] = tested on: A. baumannii IB010; experiment: Minimum bactericidal concentration; type: cell-based, Acinetobacter baumannii; conditions: lowest concentration reducing at least 99.9 % of growth, plated on LB, 37 °C, 24 h, triplicate
[32] = tested on: A. baumannii ATCC 19,606; experiment: MIC, broth microdilution; type: cell-based, Acinetobacter baumannii; conditions: MHB II, 10^6 CFU/ml, 37 °C, 24 h, triplicate
How it was run: as §1

[33] = tested on: K. pneumoniae CG258; experiment: Inhibition of biofilm formation; type: cell-based, Klebsiella pneumoniae; conditions: ¼ MIC
How it was run: as §2

| Compound | MIC [1] [µg/mL] | MBC [2] [µg/mL] | bactericidal activity in time-kill assay ([3]; 24 h) | MBC [4] [µg/mL] | MBC [5] [µg/mL] | SBF index compared to BP607 [7] | MIC [8] [µg/mL] | highest MBC observed [9] [µM] | SBF index compared to BP607 [10] | MBC [11] [µg/mL] | MIC [12] [µg/mL] | MIC [13] [µg/mL] | MBC [14] [µg/mL] | MIC [15] [µg/mL] | MBC [16] [µg/mL] | MBC [17] [µg/mL] | remaining at 1 h, 333.33 µM [18] [%] | MIC [19] [µg/mL] | growth inhibition of all the strains [20] | MBC [21] [µg/mL] | also measured |
| --- | --- | --- | --- | --- | --- | --- | --- | --- | --- | --- | --- | --- | --- | --- | --- | --- | --- | --- | --- | --- | --- |
| CC[C@H](C)[C@H](NC(=O)[C@H](CCCCN)NC(=O)[C@H](CCCCN)NC(=O)[C@H](Cc1ccccc1)NC(=O)[C@H](CC(C)C)NC(=O)[C@H](CCCCN)NC(=O)[C@@H](N)CCCCN)C(=O)N[C@@H](CC(C)C)C(=O)N[C@@H](CCCCN)C(=O)N[C@@H](Cc1ccccc1)C(=O)N[C@@H](CC(C)C)C(N)=O [BP76] | 50 (≈ 35.6 µM) | 50 (≈ 35.6 µM) | not at 24 h | 12.5 (≈ 8.9 µM) | 6.25 (≈ 4.45 µM) | reduced SBF indices compared to BP607 | 6.25 (≈ 4.45 µM) | 40 | reduced SBF indices compared to BP607 | 12.5 (≈ 8.9 µM) | 12.5 (≈ 8.9 µM) | 50 (≈ 35.6 µM) | 12.5 (≈ 8.9 µM) | 25 (≈ 17.8 µM) | 25 (≈ 17.8 µM) | 50 (≈ 35.6 µM) | 15 | 12.5 (≈ 8.9 µM) | ≈ 90% | 6.25 (≈ 4.45 µM) | bactericidal activity in time-kill assay ([3]; 6 h): able to reduce growth to bactericidal level; production of biofilm [6]: reduced production of biofilm; MBC [22]: 6.25 µg/mL (≈ 4.45 µM); MIC [23]: 12.5 µg/mL (≈ 8.9 µM); MIC [24]: 25 µg/mL (≈ 17.8 µM); SBF index compared to BP607 [25]: reduced SBF indices compared to BP607; MIC [26]: 6.25 µg/mL (≈ 4.45 µM); MIC [27]: 50 µg/mL (≈ 35.6 µM); MBC [28]: 50 µg/mL (≈ 35.6 µM); SBF index compared to BP607 [29]: reduced SBF indices compared to BP607; survival after 24h [30]: 100%; MBC [31]: 25 µg/mL (≈ 17.8 µM); MIC [32]: 6.25 µg/mL (≈ 4.45 µM) |
| CC[C@H](C)[C@H](NC(=O)[C@H](CCCCN)NC(=O)[C@H](CCCCN)NC(=O)[C@H](Cc1ccccc1)NC(=O)[C@H](CC(C)C)NC(=O)[C@@H](CCCCN)NC(=O)[C@@H](N)CCCCN)C(=O)N[C@@H](CC(C)C)C(=O)N[C@@H](CCCCN)C(=O)N[C@@H](Cc1ccc(O)cc1)C(=O)N[C@@H](CC(C)C)C(N)=O [BP145] | 50 (≈ 35.2 µM) | 50 (≈ 35.2 µM) | bactericidal | 12.5 (≈ 8.8 µM) | 6.25 (≈ 4.4 µM) | reduced SBF indices compared to BP607 | 12.5 (≈ 8.8 µM) | 35 | reduced SBF indices compared to BP607 | 12.5 (≈ 8.8 µM) | 12.5 (≈ 8.8 µM) | 50 (≈ 35.2 µM) | 25 (≈ 17.6 µM) | 25 (≈ 17.6 µM) | 50 (≈ 35.2 µM) | 50 (≈ 35.2 µM) | 35 | 25 (≈ 17.6 µM) | ≈ 90% | 12.5 (≈ 8.8 µM) | biofilm formation [33]: inhibited biofilm formation; MBC [22]: 12.5 µg/mL (≈ 8.8 µM); MIC [23]: 12.5 µg/mL (≈ 8.8 µM); MIC [24]: 50 µg/mL (≈ 35.2 µM); SBF index compared to BP607 [25]: reduced SBF indices compared to BP607; MIC [26]: 6.25 µg/mL (≈ 4.4 µM); MIC [27]: 50 µg/mL (≈ 35.2 µM); MBC [28]: 50 µg/mL (≈ 35.2 µM); SBF index compared to BP607 [29]: reduced SBF indices compared to BP607; survival after 24h [30]: 70%; MBC [31]: 25 µg/mL (≈ 17.6 µM); MIC [32]: 6.25 µg/mL (≈ 4.4 µM) |

Reference: publication PMC11904594 (Current Research in Microbial Sciences, 2025)
